Measurements as given in ChEMBL document CHEMBL1141147, “Development of dual-acting benzofurans for thromboxane A2 receptor antagonist and prostacyclin receptor agonist: synthesis, structure-activity relationship, and evaluation of benzofuran derivatives” (J Med Chem, 2005).
Values belong to the compound of their own block, whether it stands above or below them.

Legend:
Thromboxane A2 receptor = molecular target: T1, Thromboxane A2 receptor (Homo sapiens, UniProt P21731); assay: Inhibition of [3H]SQ-29,548 binding to thromboxane A2 receptors (TP) of human platelet membrane
T1 sequence (P21731 whole entry): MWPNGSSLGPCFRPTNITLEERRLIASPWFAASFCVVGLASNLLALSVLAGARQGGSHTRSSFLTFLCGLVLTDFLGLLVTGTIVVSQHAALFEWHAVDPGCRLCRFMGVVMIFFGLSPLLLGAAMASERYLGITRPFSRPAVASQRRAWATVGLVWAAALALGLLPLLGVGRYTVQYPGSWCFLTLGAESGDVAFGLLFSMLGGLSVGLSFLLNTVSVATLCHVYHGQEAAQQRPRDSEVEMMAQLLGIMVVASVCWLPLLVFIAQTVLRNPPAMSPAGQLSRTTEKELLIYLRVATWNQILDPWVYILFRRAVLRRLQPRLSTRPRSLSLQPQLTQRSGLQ
How it was run: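 Washed human platelets from citrated, indomethacin-treated blood were freeze-thawed three times. Membranes were pelleted at 40000g and used at 10 μg protein in 50 mM Tris, 5 mM MgCl₂, pH 7.4. They were incubated with [³H]SQ-29548 and compound for 30 min at 25 °C, then filtered on GF/C and counted by scintillation. Nonspecific binding was set with 10 μM SQ-29548. Ki = IC50/(1 + L/Kd).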

Homo sapiens [1] = species on record: Homo sapiens; assay: Inhibition of U-46,619 (2 uM) induced platelet aggregation in human platelet rich plasma; type: functional, organism-based
How it was run: (§1)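 Human volunteer blood was citrated 9:1 with 3.8% sodium citrate and spun at 90–140g for 10 min at room temperature to give PRP; platelet-poor plasma came from a 1400g spin and set 100% aggregation. PRP was preincubated 1 min with compound at various concentrations, then stimulated. Light transmission was recorded for 5 min. Percent inhibition was taken against vehicle, N = 3; IC50 is 50% inhibition.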

Prostacyclin receptor = Prostacyclin receptor (Homo sapiens, UniProt P43119); assay: Inhibition of [3H]APS-314d binding to prostacyclin receptors (IP) of human platelet membrane
How it was run: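 Human platelet membranes (10 μg protein; freeze-thawed washed platelets, 40000g pellet) in 50 mM Tris, 5 mM MgCl₂, pH 7.4 were incubated with [³H]APS-314d sodium and compound for 60 min at 4 °C. Bound ligand was separated by GF/C filtration and counted by liquid scintillation. Nonspecific binding was set with 10 μM APS-314d sodium. Ki was derived from IC50 via the Cheng–Prusoff form.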

Homo sapiens [2] = species on record: Homo sapiens; assay: Inhibition of ADP (5 uM) induced platelet aggregation in human platelet rich plasma; type: functional, organism-based; how it was run: as §1
Homo sapiens [3] = species on record: Homo sapiens; assay: Inhibition of U-46,619 (4 uM) induced platelet aggregation in human platelet rich plasma; type: functional, organism-based
Monkey [4] = assay: Ex vivo inhibition of platelet aggregation induced by ADP (10 uM) in cynomolgus monkey platelet rich plasma; conditions: Cercopithecidae
Monkey [5] = assay: Ex vivo inhibition of platelet aggregation induced by ADP (5 uM) in cynomolgus monkey platelet rich plasma; type: functional, organism-based; conditions: Cercopithecidae

Sequence of Prostacyclin receptor (P43119 whole entry): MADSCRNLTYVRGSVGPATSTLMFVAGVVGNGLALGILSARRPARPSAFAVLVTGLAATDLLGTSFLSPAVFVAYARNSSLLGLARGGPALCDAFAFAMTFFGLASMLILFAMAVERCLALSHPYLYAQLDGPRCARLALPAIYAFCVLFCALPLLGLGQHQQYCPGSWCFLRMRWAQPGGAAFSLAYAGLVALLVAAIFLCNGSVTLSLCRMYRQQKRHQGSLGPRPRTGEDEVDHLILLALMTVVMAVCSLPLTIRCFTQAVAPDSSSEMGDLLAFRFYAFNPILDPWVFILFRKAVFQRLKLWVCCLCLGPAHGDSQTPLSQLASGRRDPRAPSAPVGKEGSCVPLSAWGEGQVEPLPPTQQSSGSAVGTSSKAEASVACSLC

IC50 (Homo sapiens [3]): 170 nM
IC50 (Homo sapiens [2]; Homo sapiens, Plasma): 170 nM
SMILES: O=C(O)COc1cccc2c1CCC=C2CCO/N=C(\c1ccccc1)c1cccnc1

Ki (Thromboxane A2 receptor): 180 nM
IC50 (Homo sapiens [1]): 3800 nM
Ki (Prostacyclin receptor): 3400 nM
IC50 (Homo sapiens [2]; Homo sapiens, Plasma): 56000 nM
SMILES: CCC(SCCc1c(CO)oc2c(OCC(=O)O)cccc12)(c1ccccc1)c1ccccc1

Ki (Thromboxane A2 receptor): 4.5 nM
IC50 (Homo sapiens [1]): 170 nM
Ki (Prostacyclin receptor): 530 nM
IC50 (Homo sapiens [2]): 2200 nM
SMILES: CC(SCCc1c(CO)oc2c(OCC(=O)O)cccc12)(c1ccccc1)c1ccccc1 [listing 1 of 2 here]

Ki (Thromboxane A2 receptor): 4.3 nM
IC50 (Homo sapiens [1]): 310 nM
Ki (Prostacyclin receptor): 1900 nM
IC50 (Homo sapiens [2]; Homo sapiens, Plasma): 3000 nM
SMILES: CC(c1ccccc1)(c1ccccc1)S(=O)(=O)CCc1c(CO)oc2c(OCC(=O)O)cccc12

Ki (Thromboxane A2 receptor): > 10000 nM
IC50 (Homo sapiens [1]): 5400 nM
Ki (Prostacyclin receptor): 560 nM
IC50 (Homo sapiens [2]; Homo sapiens, Plasma): 5200 nM
SMILES: O=C(O)COc1cccc2c(CCSCCC(c3ccccc3)c3ccccc3)coc12

Ki (Thromboxane A2 receptor): 72 nM
IC50 (Homo sapiens [1]): 2900 nM
Ki (Prostacyclin receptor): 5800 nM
IC50 (Homo sapiens [2]; Homo sapiens, Plasma): 9000 nM
SMILES: CC(SCCc1c(CCCO)oc2c(OCC(=O)O)cccc12)(c1ccccc1)c1ccccc1

Ki (Thromboxane A2 receptor): 26 nM
IC50 (Homo sapiens [1]): 580 nM
Ki (Prostacyclin receptor): 570 nM
IC50 (Homo sapiens [2]; Homo sapiens, Plasma): 8100 nM
SMILES: CC(SCCc1coc2c(OCC(=O)O)cccc12)(c1ccccc1)c1ccccc1

Ki (Thromboxane A2 receptor): 150 nM
IC50 (Homo sapiens [1]): 520 nM
Ki (Prostacyclin receptor): 760 nM
IC50 (Homo sapiens [2]; Homo sapiens, Plasma): 1500 nM
SMILES: O=C(O)COc1cccc2c(CCSC(c3ccccc3)(c3ccccc3)C(F)(F)F)c(CO)oc12

Ki (Thromboxane A2 receptor): > 5900 nM
IC50 (Homo sapiens [1]): 56000 nM
Ki (Prostacyclin receptor): > 2300 nM
IC50 (Homo sapiens [2]; Homo sapiens, Plasma): > 100000 nM
SMILES: CCCC(SCCc1c(CO)oc2c(OCC(=O)O)cccc12)(c1ccccc1)c1ccccc1

Ki (Thromboxane A2 receptor): > 15000 nM
IC50 (Homo sapiens [1]): > 100000 nM
Ki (Prostacyclin receptor): 2900 nM
IC50 (Homo sapiens [2]; Homo sapiens, Plasma): > 100000 nM
SMILES: O=C(O)COc1cccc2c(CCCSCCC(c3ccccc3)c3ccccc3)coc12

IC50 (Homo sapiens [3]): 21 nM
IC50 (Homo sapiens [2]; Homo sapiens, Plasma): > 10000 nM
SMILES: O=C(O)CCC/C=C\C[C@@H]1[C@H](CNNC(=O)Nc2ccccc2)[C@H]2CC[C@H]1O2

Ki (Thromboxane A2 receptor): 3100 nM
IC50 (Homo sapiens [1]): 510 nM
Ki (Prostacyclin receptor): 80 nM
IC50 (Homo sapiens [2]; Homo sapiens, Plasma): 730 nM
SMILES: O=C(O)COc1cccc2c(CCSCC(c3ccccc3)c3ccccc3)coc12

IC50 (Homo sapiens [3]): 5.7 nM
IC50 (Homo sapiens [2]; Homo sapiens, Plasma): 7.6 nM
SMILES: CC#CCC(C)[C@H](O)/C=C/[C@@H]1[C@H]2c3cccc(CCCC(=O)O)c3O[C@H]2C[C@H]1O (stereo not given in full) [BERAPROST SODIUM]

Further lines, the compound ahead of its results:

SMILES: O=C(O)COc1cccc2c(CSCC(c3ccccc3)c3ccccc3)coc12
Ki (Thromboxane A2 receptor): 2500 nM
IC50 (Homo sapiens [1]): 17300 nM
Ki (Prostacyclin receptor): 680 nM
IC50 (Homo sapiens [2]; Homo sapiens, Plasma): 19900 nM

SMILES: O=C(O)COc1cccc2c(CCCSC(c3ccccc3)c3ccccc3)coc12
Ki (Thromboxane A2 receptor): 3100 nM
IC50 (Homo sapiens [1]): 1600 nM
Ki (Prostacyclin receptor): 270 nM
IC50 (Homo sapiens [2]; Homo sapiens, Plasma): 1900 nM

SMILES: O=C(O)COc1cccc2c(CCSC(c3ccccc3)c3ccccc3)coc12
Ki (Thromboxane A2 receptor): 310 nM
IC50 (Homo sapiens [1]): 560 nM
IC50 (Homo sapiens [2]; Homo sapiens, Plasma): 5900 nM

SMILES: O=C(O)COc1cccc2c(CCCSCC(c3ccccc3)c3ccccc3)coc12
Ki (Thromboxane A2 receptor): > 15000 nM
IC50 (Homo sapiens [1]): 1400 nM
Ki (Prostacyclin receptor): 400 nM
IC50 (Homo sapiens [2]; Homo sapiens, Plasma): 1700 nM

SMILES: O=C(O)COc1cccc2c(CSCCC(c3ccccc3)c3ccccc3)coc12
Ki (Thromboxane A2 receptor): 3100 nM
IC50 (Homo sapiens [1]): 10000 nM
Ki (Prostacyclin receptor): 580 nM
IC50 (Homo sapiens [2]; Homo sapiens, Plasma): 12800 nM

SMILES: O=C(O)COc1cccc2c(CCSC(c3ccccc3)c3ccccc3)c(CO)oc12
Ki (Thromboxane A2 receptor): 88 nM
IC50 (Homo sapiens [1]): 460 nM
Ki (Prostacyclin receptor): 750 nM
IC50 (Homo sapiens [2]; Homo sapiens, Plasma): 3300 nM

SMILES: O=C(O)COc1cccc2c(CSC(c3ccccc3)c3ccccc3)coc12
Ki (Thromboxane A2 receptor): 5100 nM
IC50 (Homo sapiens [1]): > 100000 nM
Ki (Prostacyclin receptor): 4700 nM
IC50 (Homo sapiens [2]; Homo sapiens, Plasma): > 100000 nM

SMILES: CC(SCCc1c(CCO)oc2c(OCC(=O)O)cccc12)(c1ccccc1)c1ccccc1
Ki (Thromboxane A2 receptor): 78 nM
IC50 (Homo sapiens [1]): 540 nM
Ki (Prostacyclin receptor): 210 nM
IC50 (Homo sapiens [2]; Homo sapiens, Plasma): 710 nM

SMILES: CC(SCCc1c(CO)oc2c(OCC(=O)O)cccc12)(c1ccccc1)c1ccccc1 [listing 2 of 2 here]
IC50 (Monkey [4]): 140 nM
IC50 (Homo sapiens [3]): 120 nM
IC50 (Homo sapiens [2]): 2200 nM
IC50 (Monkey [5]): 3700 nM

SMILES: CC(c1ccccc1)(c1ccccc1)[S+]([O-])CCc1c(CO)oc2c(OCC(=O)O)cccc12 (stereo not given)
Ki (Thromboxane A2 receptor): 51 nM
IC50 (Homo sapiens [1]): 1700 nM
Ki (Prostacyclin receptor): > 10000 nM
IC50 (Homo sapiens [2]; Homo sapiens, Plasma): 7900 nM
